According to ChEMBL document CHEMBL1153956, “Synthesis of protein tyrosine phosphatase 1B inhibitors: model validation and docking studies” (Bioorg Med Chem Lett, 2009):

Key:
Rattus norvegicus [1] = test: Antidiabetic activity in sucrose loaded Sprague-Dawley rat model assessed as reduction in blood glucose level at 100 mg/kg; format: functional; design: scale not given: the % may be the effect or the level left
Rattus norvegicus [2] = test: Antidiabetic activity in streptozotocin-induced diabetic Sprague-Dawley rat model assessed as reduction in blood glucose level at 100 mg/kg; format: functional; design: scale not given: the % may be the effect or the level left
Summary of the method: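 Streptozotocin-induced diabetic rats received compound, vehicle or metformin as reference standard. Blood glucose was monitored before dosing and up to 24 h after administration. Activity is expressed as percent sugar-lowering effect.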

[3] = target: T1, Tyrosine-protein phosphatase non-receptor type 1 (Homo sapiens, UniProt P18031); test: Inhibition of PTP1B
T1 sequence (P18031 whole entry): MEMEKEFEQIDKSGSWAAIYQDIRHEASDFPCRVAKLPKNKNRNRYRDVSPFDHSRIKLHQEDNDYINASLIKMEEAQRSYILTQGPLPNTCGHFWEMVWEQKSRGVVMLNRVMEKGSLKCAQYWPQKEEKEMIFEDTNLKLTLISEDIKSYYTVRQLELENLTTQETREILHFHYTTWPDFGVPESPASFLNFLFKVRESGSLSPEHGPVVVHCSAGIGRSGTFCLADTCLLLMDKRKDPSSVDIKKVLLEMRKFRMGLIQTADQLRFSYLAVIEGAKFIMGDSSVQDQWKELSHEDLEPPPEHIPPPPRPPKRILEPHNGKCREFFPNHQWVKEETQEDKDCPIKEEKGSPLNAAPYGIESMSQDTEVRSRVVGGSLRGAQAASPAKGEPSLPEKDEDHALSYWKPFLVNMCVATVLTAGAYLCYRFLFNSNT
Summary of the method: (§1)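 PTP1B was pre-incubated with test compound for 10 min in the reaction system, at graded doses for IC50 or at a single fixed concentration for percent inhibition. Residual activity was measured by the Goldstein method with 10 mM PNPP in 50 mM HEPES pH 7.0 containing 1 mM EDTA and DTT. Peroxovanadate served as control. The reaction was stopped with 0.1 N NaOH and read at 410 nm. p-Nitrophenolate was quantified using ε = 1.78 × 10⁴ M⁻¹ cm⁻¹.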

[4] = target: T2, Tyrosine-protein phosphatase non-receptor type 1 (Homo sapiens) (UniProt P18031); test: Inhibition of PTP1B at 100 uM; summary of the method: as §1
T2 sequence (whole entry): T1 sequence (P18031 whole entry)

Structure (SMILES)	Activity (Rattus norvegicus [1])	Activity (Rattus norvegicus [2])	IC50 [3]	inhibition [4]
CN(C)C(=N)NC(=N)N [METFORMIN]	27.2%	23.9%	–	–
COc1ccc(CCNC(=O)Cc2cccc3ccccc23)cc1	25.1%	24.1%	69 µM	76.9%
COc1ccc(CCNC(=O)COc2ccccc2)cc1	24.6%	20.6%	71 µM	68.2%
COc1ccc(CCNC(=O)Cc2ccccc2[N+](=O)[O-])cc1	19.8%	17.5%	87 µM	62.5%
